An excerpt weighted towards active compounds, which were near 2.9% of everything screened.
SENP8 block-1 – SENP8 protease inhibitors, primary screen, biochemical, luminescence; Sentrin-specific protease 8 (Homo sapiens), Q96LD8; purified SENP8, Z-RLRGG-aminoluciferin cleavage; inhibition, % at 10 µM; 1.2% of 330,000 active; in the data active = inhibition above about 50%
SENP8 block-2 – human SENP8 protease inhibitors, primary screen, biochemical, fluorescence, Nedd8 protein substrate, uHTS. Sentrin-specific protease 8 (Homo sapiens), Q96LD8. recombinant SENP8. inhibition, % at 20 µM. 0.64% of 360,000 active; in the data active = inhibition mostly above about 40%, no sharp cut-off; inactive = mostly below about 27%
SENP7 block – SENP7 protease inhibitors, primary screen, biochemical, luminescence, uHTS | Sentrin-specific protease 7 (Homo sapiens), Q9BQF6 | recombinant SENP7, Z-RLRGG-aminoluciferin luminescence, 40 min | inhibition, % at 5 µM | 1.5% of 330,000 active;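 active = inhibition above about 50% at the single test dose, limit read from the data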;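 also: plate controls were DMSO with enzyme for no effect and no enzyme buffer wells for full effect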
SENP6 block – SENP6 protease inhibitors, primary screen, biochemical, luminescence, uHTS; Sentrin-specific protease 6 (Homo sapiens), Q9GZR1; Recombinant SENP6 catalytic domain, aminoluciferin luminescence; inhibition, % at 10 µM; 1.8% of 330,000 active;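 active = inhibition above about 50% at the single tested dose, limit read from the data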;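 also: plate controls were DMSO wells with enzyme for no effect and DMSO wells lacking enzyme for full effect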
Apaf1 inhib – inhibitors of human Apaf-1 apoptosome, primary screen, biochemical, DEVD-Rh110 fluorescence, uHTS; inhibition, % at 20 µM; AID 489030, 2010; reconstituted apoptosome caspase-3 activity; Apoptotic protease-activating factor 1 (Homo sapiens), O14727; 0.71% of 330,000 active; active = inhibition of at least 40% at 20 µM;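 also: plate controls were DMSO wells for no effect and DEVD-CHO caspase inhibitor wells for full effect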
Target sequence (O14727 whole entry, looked up): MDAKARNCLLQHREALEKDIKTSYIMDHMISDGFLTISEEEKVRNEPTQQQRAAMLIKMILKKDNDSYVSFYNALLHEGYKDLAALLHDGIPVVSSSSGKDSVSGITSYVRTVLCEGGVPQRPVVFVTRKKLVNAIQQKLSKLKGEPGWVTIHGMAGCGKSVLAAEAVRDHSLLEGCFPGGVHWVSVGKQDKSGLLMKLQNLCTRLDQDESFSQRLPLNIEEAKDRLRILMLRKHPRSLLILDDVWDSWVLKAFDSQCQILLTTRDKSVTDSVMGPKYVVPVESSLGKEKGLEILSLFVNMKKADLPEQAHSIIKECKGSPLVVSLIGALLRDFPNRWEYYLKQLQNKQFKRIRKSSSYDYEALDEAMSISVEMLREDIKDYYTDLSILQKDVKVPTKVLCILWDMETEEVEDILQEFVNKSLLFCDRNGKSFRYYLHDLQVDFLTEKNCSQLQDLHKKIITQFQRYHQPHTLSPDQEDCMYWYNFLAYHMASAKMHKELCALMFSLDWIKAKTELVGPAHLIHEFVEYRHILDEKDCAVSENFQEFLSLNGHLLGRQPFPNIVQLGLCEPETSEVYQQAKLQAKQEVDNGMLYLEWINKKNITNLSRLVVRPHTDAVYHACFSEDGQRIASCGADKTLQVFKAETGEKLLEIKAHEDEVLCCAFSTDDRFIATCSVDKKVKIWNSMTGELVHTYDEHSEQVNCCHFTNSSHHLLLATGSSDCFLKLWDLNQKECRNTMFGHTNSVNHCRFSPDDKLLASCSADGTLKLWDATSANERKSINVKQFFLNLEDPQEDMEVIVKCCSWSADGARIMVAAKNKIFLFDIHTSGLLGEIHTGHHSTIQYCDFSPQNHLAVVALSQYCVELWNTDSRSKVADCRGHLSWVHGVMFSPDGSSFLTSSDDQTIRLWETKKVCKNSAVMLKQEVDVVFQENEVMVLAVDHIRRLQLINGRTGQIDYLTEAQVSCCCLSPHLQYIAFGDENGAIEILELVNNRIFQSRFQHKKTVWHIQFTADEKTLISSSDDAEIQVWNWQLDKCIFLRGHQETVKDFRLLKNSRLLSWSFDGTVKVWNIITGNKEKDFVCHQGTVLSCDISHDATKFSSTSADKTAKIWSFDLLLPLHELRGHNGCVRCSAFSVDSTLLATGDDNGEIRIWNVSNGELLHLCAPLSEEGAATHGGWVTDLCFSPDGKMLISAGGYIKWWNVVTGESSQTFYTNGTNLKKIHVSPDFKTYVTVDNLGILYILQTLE
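System: reconstituted apoptosome with Apaf-1, cytochrome c, caspase-9, procaspase-3, dATP; Signal: Rh110 fluorescence intensity; Schedule: 30 min compound preincubation, 50 min activation, room temperature; Reagent: cytochrome c trigger plus (Z-DEVD)2-Rh110 caspase-3 substrate.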
SENP1 FRET inh – human SENP1 catalytic domain inhibitors, primary screen, biochemical, FRET, uHTS | Sentrin-specific protease 1 (Homo sapiens), Q9P0U3 | recombinant SENP1 catalytic domain, CyPet-SUMO1-YPet FRET cleavage | inhibition, % at 10 µM | 0.21% of 360,000 active;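 active = inhibition at least 30% at 10 µM, raw YFP signal under a set limit, fluorescence ratio 0.5 to 1.5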;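 also: 0% = enzyme with DMSO and 100% = no enzyme wells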
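Assay system: hSENP1 catalytic domain, recombinant. Amount: SENP1 enzyme, 20 pM final. Schedule: 50 min reaction, RT, dark. Technique: FRET, CFP and YFP emission. Control set: no-enzyme wells low, DMSO-plus-enzyme wells high control.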
Apaf-1 inh conf2 – Apaf-1 inhibitors, single-dose retest, confirmation, biochemical, fluorescence, DEVD-Rh110, 20 µM | shares compounds with Apaf1 inhib | reconstituted apoptosome, caspase-3 DEVD-Rh110 fluorescence | inhibition, % at 20 µM | 25% of 1,800 active | AID 504614, 2011;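 active = mean inhibition of at least 40% at 20 µM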;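 also: plate controls were DMSO wells for no effect and DEVD-CHO caspase inhibitor control wells for full effect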
Rh110 quench – Rh110 fluorescence interference by putative Apaf-1 inhibitors, confirmation, artefact control for Apaf-1 inhibitor project, biochemical, 20 µM. shares compounds with Apaf1 inhib. AID 504615, 2011. quenched caspase reaction. 1,800 tested, under 10 active. activation (fluorescence interference), % at 20 µM;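 active = signal rise of 40% or more at 20 µM, treated as a fluorescence artifact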
Fluor interf inh – fluorescence interference of Apaf-1 inhibitor hits, dose response, artefact control for Apaf-1 inhibitor project; shares compounds with Apaf1 inhib; fluorescence interference counterscreen, Apaf-1 assay format; IC50, µM; 460 tested, under 10 active; call rule not given here
* = called active by the depositor; . = not tested or not shown.

SMILES | SENP8 block-1 | SENP8 block-2 | SENP7 block | SENP6 block | Apaf1 inhib | SENP1 FRET inh | Apaf-1 inh conf2 | Rh110 quench | others
C=CCN=c1scc(C)n1/N=C/c1ccc(O)c(O)c1 | -6 | -39 | 4 | 0 | 7 | -19 | . | .
Cc1cc2cc(CNC(=S)Nc3ccc(OC(F)(F)F)cc3)ccc2n1C | -11 | -5 | 21 | -7 | 59* | -10 | 15 | 14
COC(=O)C1=C(C)N(Cc2ccccc2)C(=NCCc2ccccn2)N[C@H]1c1cccc(C(F)(F)F)c1 | -14 | -4 | -7 | -7 | 48* | -11 | 12 | 0
CCCCC(CC)CN1C(=O)/C(=C/c2ccncc2)SC1=S (stereo unspecified) | -14 | 25 | -6 | -19 | 42* | -39 | 17 | 10
CCN1CCN(CCNC(=O)c2ccc(/C=C3\Sc4ccccc4N(Cc4ccccc4F)C3=O)cc2)CC1 | -2 | -65 | 7 | -9 | 41* | -25 | 27 | 6
CN(C)CCNC(=O)C(=O)NCC1OCCN1S(=O)(=O)c1ccc(F)cc1 (stereo unspecified) | . | 10 | . | . | . | 0 | . | .
COCCN1C=C2C(=O)C(C)(OC(=O)c3cccs3)C(=O)C=C2C=C1CCCC(=O)OC (stereo unspecified) | 3 | 37 | 1 | 14 | 22 | -21 | . | .
Cc1cccc(CC(=O)NCCn2c(C)cc3ccccc32)c1 | -13 | -7 | 11 | -2 | 41* | -50 | 15 | 12
O=C(Nc1ccc(S(=O)(=O)Nc2nccs2)cc1)c1ccc(F)cc1 | 1 | 10 | 13 | 11 | 8 | -1 | . | .
Cc1[nH]n(-c2ccccc2)c(=S)c1C=NCCCN=Cc1c(C)[nH]n(-c2ccccc2)c1=S | 2 | 31 | 18 | 20 | 63* | -2 | -8 | 1
CCCCCCCCCCCCCCCC(O)C(N)CO (stereo unspecified) | -8 | 13 | -10 | -10 | 80* | 0 | 21 | 13
CN1CCC[C@@H]1CCNC(=O)c1c(-c2ccc3c(c2)OCO3)noc1-c1ccsc1 | -13 | -8 | -1 | -14 | 40* | -22 | 11 | 8
CC(=O)Nc1cccc(OCC(=O)Nc2ccccc2)c1 | -15 | 15 | 18 | 36 | 8 | 2 | . | .
O=C(Nc1ccc(NC(=O)c2ccc3c(c2)OCCO3)cc1)c1ccccc1 | 5 | 8 | -9 | -31 | -11 | -1 | . | .
Cc1[nH]n(-c2ccccc2)c(=O)c1/C=N/NC(=O)c1cccc([N+](=O)[O-])c1 | 0 | 52* | -1 | 9 | 56* | 0 | 53* | 1 | Fluor interf inh=>100
CCOC(=O)c1cc(-c2ccc(/C=C3/C(=O)N(c4ccc(C(=O)O)cc4)N=C3C)o2)ccc1Cl | 0 | 20 | -1 | -6 | 50* | 1 | 30 | 7
COc1cc2c(cc1OC)C1=C(C#N)CCC(=O)N1CC2 | -7 | 27 | -5 | -15 | 50* | 0 | 6 | 5
COc1cccc(NC(=O)c2cccc(C(=O)Nc3cccc(OC)c3)c2)c1 | 4 | 5 | 5 | 16 | 2 | 2 | . | .
Cc1ccc(NC(=O)C2CC(=O)N/C(=N/NC(=O)c3ccc(C)cc3)S2)cc1 (stereo unspecified) | -6 | 16 | 6 | -5 | -1 | -1 | . | .
NCc1csc(Nc2ccc(C(=O)c3ccccc3)cc2)n1 | . | -288 | . | . | . | -2 | . | .
O=C1C(Cl)=C(NCCN2CCOCC2)C(=O)c2ccccc21 | 11 | 59* | 12 | 27 | 46* | 1 | 47* | 2 | Fluor interf inh=>100
CCOC(=O)C1CCN(C(=O)c2ccc3c(c2)NC(=O)/C(=C\c2cccc(C)c2)S3)CC1 | -17 | -36 | -7 | 7 | 40* | -5 | 22 | 1
CCS(=O)(=O)c1ccc(C=NNc2nc3ccccc3o2)cc1 | . | -220 | . | . | . | 4 | . | .
CN1/C(=N\O)c2cccc3cccc1c23 | 4 | -409 | 10 | 20 | 86* | 6 | 20 | 0
NC(=O)C1CCN(C2=C(NS(=O)(=O)c3ccc(Br)cc3)C(=O)c3ccccc3C2=O)CC1 | 19 | 41* | 34 | 41 | 66* | 0 | 48* | 14 | Fluor interf inh=>100
SMILES | SENP8 block-1 | SENP8 block-2 | SENP7 block | SENP6 block | Apaf1 inhib | SENP1 FRET inh | Apaf-1 inh conf2 | Rh110 quench | others
Cc1ccc(CN2CC(C(=O)N3CCN(S(=O)(=O)c4ccc(C)cc4C)CC3)CC2=O)cc1 (stereo unspecified) | -6 | 14 | 5 | -9 | 48* | 4 | 26 | 7
COc1cccc(NC(=O)C(C)C)c1 | 4 | 8 | 4 | -15 | -7 | 2 | . | .
Nc1ccc(-c2cc(N)n(-c3ccccc3)n2)cc1 | 13 | -174 | 18 | 7 | 3 | -1 | . | .
CC(=O)OC[C@@H]1CN(Cc2ccccc2)C[C@H](n2cnc3c(NC4CC4)ncnc32)O1 | . | 0 | . | . | . | -2 | . | .
COc1ccc(/C=C2/C(=O)N(c3ccccc3)N=C2C)cc1OC | 2 | 75* | 30 | 13 | 96* | 3 | 13 | 6
CSc1ccccc1-c1nnc(-c2ccc(Cl)cc2Cl)o1 | -22 | -497 | 35 | -17 | -2 | 1 | . | .
Cc1ccc(-n2nnc(-c3cc4ccccc4nc3Cl)n2)cc1 | -12 | -97 | 8 | -7 | 8 | -53 | . | .
Cc1ccc2oc(-c3cccc(NC(=S)NC(=O)c4cccs4)c3)nc2c1 | 6 | -230 | 11 | 45 | -5 | 1 | . | .
C#CCOCCOCCOCCNc1nc(N2CCN(C(=O)[C@H](CCCCN)n3cc([C@@H](N)CC(N)=O)nn3)CC2)nc(N2CCN(C(=O)[C@H](CCCCN)n3cc([C@@H](N)CC(N)=O)nn3)CC2)n1 | -13 | 18 | 2 | -11 | 55* | 2 | 5 | 3
CCOc1cccc2sc(N(CCCN(C)C)C(=O)c3ccc(S(=O)(=O)N4CCc5ccccc5C4)cc3)nc12 | -1 | 12 | 15 | -16 | 62* | 1 | 21 | 2
O=C(CSc1ncccc1-c1nc2ccccc2[nH]1)NC1CC1 | -3 | -223 | 5 | 11 | 3 | 4 | . | .

Source: PubChem
